AF4-AF9 inh: inhibitors of human MLL-AF4/AF9 interaction | AlphaScreen, biotin-AF4 peptide binding to FLAG-AF9 | inhibition, % at 10 µM | 350,000 compounds, 0.47% hits;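 active means every replicate reaching a set inhibition limit, whatever the replicate mean, cut at about 25% in these data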
ERAP1 inh: ERAP1 (human) enzyme inhibition. AID 652197. inhibition, % at 10.7 µM. recombinant ERAP1, Leu-AMC fluorescence, 60 min. 340,000 compounds, 0.15% hits;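 active means mean replicate inhibition of at least 30%, or all replicates individually reaching that 30% level; inactive means mean below 30% and not every replicate reaching it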
Target sequence (Q9NZ08 whole entry, looked up): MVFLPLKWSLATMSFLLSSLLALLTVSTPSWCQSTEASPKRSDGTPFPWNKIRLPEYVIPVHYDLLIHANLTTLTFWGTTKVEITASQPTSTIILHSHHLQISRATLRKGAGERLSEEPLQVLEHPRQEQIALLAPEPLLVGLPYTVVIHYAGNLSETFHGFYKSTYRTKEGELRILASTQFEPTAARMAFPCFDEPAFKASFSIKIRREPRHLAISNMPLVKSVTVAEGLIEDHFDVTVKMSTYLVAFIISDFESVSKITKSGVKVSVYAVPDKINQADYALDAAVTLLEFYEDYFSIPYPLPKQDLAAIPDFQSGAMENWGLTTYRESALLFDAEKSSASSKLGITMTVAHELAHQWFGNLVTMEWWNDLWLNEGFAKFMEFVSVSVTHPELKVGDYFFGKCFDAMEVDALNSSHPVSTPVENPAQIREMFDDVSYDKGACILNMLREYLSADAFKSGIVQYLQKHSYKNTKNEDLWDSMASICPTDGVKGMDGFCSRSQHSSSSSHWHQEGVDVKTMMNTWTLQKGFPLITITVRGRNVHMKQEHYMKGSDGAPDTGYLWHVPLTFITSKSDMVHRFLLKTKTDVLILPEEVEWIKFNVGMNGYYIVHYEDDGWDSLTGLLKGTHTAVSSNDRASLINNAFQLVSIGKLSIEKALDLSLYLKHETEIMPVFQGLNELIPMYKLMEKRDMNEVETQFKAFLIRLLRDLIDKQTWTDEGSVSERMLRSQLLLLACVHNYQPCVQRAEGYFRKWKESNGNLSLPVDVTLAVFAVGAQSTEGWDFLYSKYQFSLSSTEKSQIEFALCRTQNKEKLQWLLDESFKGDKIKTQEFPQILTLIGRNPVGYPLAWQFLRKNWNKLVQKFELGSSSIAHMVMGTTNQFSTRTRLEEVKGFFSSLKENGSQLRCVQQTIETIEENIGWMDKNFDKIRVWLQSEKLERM
S100A4 inh HTS: S100A4-myosin IIA interaction inhibition; P26447; S100A4/TAMRA-MyoIIA peptide fluorescence polarization; inhibition, % at 10.7 µM; 360,000 compounds, 0.14% hits;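 active means mean inhibition of at least 70% across replicates, with every replicate also reaching that level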
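Material: S100A4 monomer protein | Medium: HEPES pH 7.2 with CaCl2, KCl, NaCl, DTT, Triton | Reagent: Labelled myosin peptide probe, 5 nM | Doses: One dose per compound | Times: 5 min incubation before reading | Benchmarks: Neutral control DMSO, positive control TFP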
Rtt109 HAT inh: C. albicans Rtt109 histone acetyltransferase inhibition; Q5AAJ8; purified Rtt109/Vps75, ThioGlo CoA-SH fluorescence, 4 h; inhibition, % at 34.9 µM; 330,000 compounds, 0.16% hits; AID 540336;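 active means inhibition of at least 50% in every replicate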
miR-122 sensor: inhibitors of miR-122 in Huh7 cells; Huh7 miR-122 Renilla luciferase sensor, 48 h; neutral wells = 0, positive control = 100; activation (reporter increase), % at 12.5 µM; 340,000 compounds, 0.3% hits;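 active means mean replicate activation score at least 90 and every replicate individually at or above 90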;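 further: higher luciferase means less miR-122 activity so hits act as miR-122 inhibitors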
Large screens that a line does not name were inactive; ! = not active in a repeat; [ ] = remark or other dose. Sampled rows, rich in hits. Any-hit rate of the full collection: about 0.86%.

C[C@H]1CN([C@@H](C)CO)C(=O)c2cc(NC(=O)C3CC3)ccc2O[C@@H]1CN(C)CC1CCCCC1	none (no result: Rtt109 HAT inh)
COc1ccc(S(=O)(=O)NCc2ccco2)c2ccccc12	miR-122 sensor 96
COc1cccc(CN2CC3(CCN(CC4CC4)CC3)c3c([nH]c4cc(OC)ccc34)[C@H]2CO)c1	none (no result: ERAP1 inh, S100A4 inh HTS, Rtt109 HAT inh, miR-122 sensor)
c1ccc2c(c1)Cn1nc(Cc3nc4c(s3)CCCC4)nc1-2	none (no result: AF4-AF9 inh, ERAP1 inh, S100A4 inh HTS)
CC1(C)CC(N2CCOCC2)=CC(=[N+]2CCOCC2)C1	none (no result: miR-122 sensor)
C[C@H]1CN([C@@H](C)CO)C(=O)c2cc(NS(=O)(=O)c3ccccc3)ccc2O[C@@H]1CN(C)Cc1ccc(C(=O)O)cc1	none (no result: Rtt109 HAT inh)
COc1cc(N2C(=O)C=CC2=O)ccc1N1C(=O)C=CC1=O	ERAP1 inh 48
CCn1c(CCn2c3ccccc3c3ccccc32)n[nH]c1=S	Rtt109 HAT inh 50 (no result: AF4-AF9 inh, ERAP1 inh, S100A4 inh HTS)
CCc1cccc(C)c1NC(=S)NCCc1c(C)[nH]c2ccc(C)cc12	AF4-AF9 inh 44.3
CCN(CC)CCN(C(=O)c1ccc(C(=O)c2ccccc2)cc1)c1nc2c(OC)cccc2s1	AF4-AF9 inh 27
COc1cc(CN2C[C@@H]3N[C@H](C2)C3c2ccc(-c3cccc(OC)c3)cc2)cc(OC)c1 (stereo partly specified)	AF4-AF9 inh 26! (no result: Rtt109 HAT inh, miR-122 sensor)
CCOC(=O)c1cc2c(=O)n3cccc(C)c3nc2n(CC(C)C)c1=NC(=O)c1ccco1	none (no result: ERAP1 inh)
COc1cc(Cl)c(C)cc1NC(C)C(=O)Nc1cc(C(F)(F)F)ccc1N1CCOCC1 (stereo unspecified)	none (no result: AF4-AF9 inh, ERAP1 inh, S100A4 inh HTS, miR-122 sensor)
CN(C)c1ccc(C=Cc2nccc3ccccc23)cc1	S100A4 inh HTS 87.8 (no result: Rtt109 HAT inh)
CC(C)Cc1nc2oc3c(N4CCN(CCO)CC4)ncnc3c2c2c1CCCC2	none (no result: AF4-AF9 inh, ERAP1 inh, S100A4 inh HTS)
C[C@@H]1CN([C@H](C)CO)C(=O)c2cc(N(C)C)ccc2O[C@H]1CN(C)Cc1ccc(Oc2ccccc2)cc1	AF4-AF9 inh 40 (no result: Rtt109 HAT inh)
COc1ccc(-c2ccc3c(c2)[C@H]2[C@H](CCN2C(=O)Cc2ccccc2)[C@H](CO)N3C)cc1	none (no result: AF4-AF9 inh, ERAP1 inh, S100A4 inh HTS, Rtt109 HAT inh)
CCCCCCCCCCOC(=O)C[N+](C)(C)C/C=C(/C)Cl	ERAP1 inh 35.5 (no result: miR-122 sensor)
CCN(CC)c1ccc(NC(=O)COc2ccccc2C#N)cc1S(=O)(=O)Nc1ccc(OC)cc1	none (no result: AF4-AF9 inh, ERAP1 inh, S100A4 inh HTS)
COc1ccc(N2CCN(C(=O)CSc3nnc(-c4cccnc4)n3-c3ccccc3)CC2)cc1	Rtt109 HAT inh 52.8 (no result: AF4-AF9 inh, ERAP1 inh, S100A4 inh HTS)
CC(C)(C)c1ccc(C(=O)NCCC(=O)NC2=NCCS2)cc1	AF4-AF9 inh 29 (no result: miR-122 sensor)
CC(C)NC(=O)N(C)C[C@@H]1Oc2ccc(NS(=O)(=O)c3cn(C)cn3)cc2C(=O)N([C@H](C)CO)C[C@@H]1C	none (no result: Rtt109 HAT inh)
O=C(C[C@H]1CC[C@@H]2[C@H](COC[C@H](O)CN2C(=O)Cc2ccccc2)O1)NC1CCC1	none (no result: Rtt109 HAT inh)
Cc1ccc(-c2nn(-c3ccccc3)cc2C(=O)N2CCN(c3ccccn3)CC2)cc1	none (no result: miR-122 sensor)
CC(C)[C@H](NC(N)=O)C(=O)NNC(=O)COc1cccc(C(F)(F)F)c1	ERAP1 inh 53.7
COc1cc(/C=N/N(C)S(=O)(=O)c2ccc(C)cc2)cc([N+](=O)[O-])c1O	AF4-AF9 inh 31
CCOC(=O)/C(=N\Nc1ncnc2ccccc12)c1ccc(C)cc1	AF4-AF9 inh 42.0
O=c1c2c([N+](=O)[O-])cc([N+](=O)[O-])cc2sn1-c1ccc(Br)cc1	none (no result: AF4-AF9 inh, ERAP1 inh, S100A4 inh HTS, miR-122 sensor)
COc1ccc2c3c([nH]c2c1)[C@H](CO)N(Cc1ccccc1)CC31CCN(CC2CC2)CC1	AF4-AF9 inh 26.1 (no result: Rtt109 HAT inh, miR-122 sensor)
COc1ccccc1NS(=O)(=O)c1cc(NC(=O)C(C)(C)C)ccc1N1CCOCC1	none
O=C(C1CCOCC1)N1C[C@H]2[C@@H](c3ccccc31)[C@@H](CO)N2C(=O)c1ccccc1	none (no result: Rtt109 HAT inh)
COc1c(S(=O)(=O)NCCCn2ccnc2)ccc(Cl)c1Cl	miR-122 sensor 125
CCOC(=O)c1cc2c(=O)n3ccccc3nc2n(Cc2ccco2)c1=NC(=O)c1ccc(OC)cc1	none (no result: miR-122 sensor)
Cc1ccc(S(=O)(=O)Nc2ccc3c(c2)C(=O)N([C@H](C)CO)C[C@@H](C)[C@@H](CN(C)Cc2ccncc2)OCCCC[C@H](C)O3)cc1	none (no result: Rtt109 HAT inh)
COc1ccccc1NC(=O)N[C@@H]1CC[C@H](CCNS(=O)(=O)c2ccccc2)O[C@@H]1CO	none (no result: Rtt109 HAT inh)
Cc1ccc(C(OCC(C)(C)C[N+](C)(C)C)c2ccccc2)cc1 (stereo unspecified)	ERAP1 inh 38.6
CCC(=O)N1CC2(C1)CN(Cc1ccccc1Cl)[C@H](CO)c1c2c2ccc(OC)cc2n1C	none (no result: Rtt109 HAT inh, miR-122 sensor)
COC(=O)c1ccc(COc2ccccc2/C=C(\C#N)C(=O)Nc2ccc(C)cc2C)cc1	ERAP1 inh 37.3
CCCN1CCC2(CC1)NC(C(=O)O)Cc1c2[nH]c2ccccc12 (stereo unspecified)	none (no result: AF4-AF9 inh, ERAP1 inh, S100A4 inh HTS)
C=CC[n+]1c(-c2ccc(Cl)cc2Cl)csc1Nc1c(C)n(C)n(-c2ccccc2)c1=O	none
O=C(CN1CCOCC1)NCC[C@@H]1CC[C@@H](NC(=O)c2ccc3c(c2)OCO3)[C@@H](CO)O1	none (no result: Rtt109 HAT inh, miR-122 sensor)
C=CC#CC[N+]1(CC#Cc2ccccc2)CCOCC1	AF4-AF9 inh 97
COc1cc2c(cc1OC)CC(=O)N(C)CC2	none (no result: miR-122 sensor)
COc1cc(-c2nnc(SCC(=O)OC3CCCCC3)o2)cc(OC)c1OC	Rtt109 HAT inh 59 (no result: AF4-AF9 inh, ERAP1 inh, S100A4 inh HTS)
CC(C)c1nnc(NC(=O)CCC(=O)NCc2cccs2)s1	Rtt109 HAT inh 53 (no result: AF4-AF9 inh, ERAP1 inh, S100A4 inh HTS)
O=C(C[C@@H]1CC[C@H]2[C@@H](COC[C@@H](O)CN2S(=O)(=O)c2ccc(Cl)cc2)O1)NCC1CCCCC1	AF4-AF9 inh 33.6 (no result: Rtt109 HAT inh)
Cc1noc(C)c1S(=O)(=O)N(C)C[C@H]1Oc2ccc(NS(=O)(=O)c3cn(C)cn3)cc2CC(=O)N([C@@H](C)CO)C[C@@H]1C	none (no result: Rtt109 HAT inh)
C[n+]1c2n(c3ccccc31)N=C(c1cc(C(C)(C)C)c(O)c(C(C)(C)C)c1)CS2	AF4-AF9 inh 27
C=CC[n+]1c(-c2ccc(Cl)cc2Cl)csc1Nc1ccc(NC(C)=O)cc1	AF4-AF9 inh 44.3
C[C@@H]1CN([C@H](C)CO)S(=O)(=O)c2ccc(C3=CCCC3)cc2O[C@H]1CN(C)C(=O)C1CCC1	none (no result: Rtt109 HAT inh)
COc1ccc(-c2cn(CC[C@@H]3CC[C@H](NC(=O)Nc4ccc(F)cc4)[C@@H](CO)O3)nn2)cc1	none (no result: Rtt109 HAT inh, miR-122 sensor)
Cc1cc(C(=O)Nc2cccc3c2O[C@@H](CN(C)C(=O)Nc2c(C)noc2C)[C@H](C)CN([C@H](C)CO)C3=O)n(C)n1	none (no result: Rtt109 HAT inh)
COC(=O)C1Cc2c([nH]c3ccccc23)C2(CCN(Cc3ccccc3)CC2)N1 (stereo unspecified)	AF4-AF9 inh 29.9
O=C(c1cn(Cc2ccccc2)nc1-c1ccc(Cl)cc1)N1CCN(c2ccccn2)CC1	miR-122 sensor 120

High-throughput results deposited in PubChem BioAssay by Broad Institute.
